Only some compounds are listed: those with a hit (about 1.6% of all), similar ones and a draw of the others.
14-3-3 Bad inh: disrupts binding of bovine 14-3-3 zeta to phospho-Bad peptide. P63103. TR-FRET 14-3-3zeta/Dy647-pBad peptide displacement, 1 h. inhibition, % at 21.7 µM. 220,000 compounds, 0.71% hits. AID 781;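 active = inhibition above about 70%, limit read from the data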
eIF4E 4G PPI: blocks eIF4E binding to eIF4G; 220,000 compounds, 0.37% hits; inhibition, % at 21.7 µM; P63073+Q04637; TR-FRET eIF4E-eIF4GI(517-606) binding, 2 h;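 active = inhibition above about 30%, limit read from the data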
EBV gp42 block: blocks Epstein-Barr virus glycoprotein 42 binding. inhibition, % (tested at 21.74 µM). 220,000 compounds, 0.42% hits. Fluorescence polarization binding assay, mP read-out. Q1HVG2. AID 1085
PKD1 kinase inh: PKD1 (human) kinase inhibition | Q15139 | PKD1 kinase fluorescence polarization assay | inhibition, % (no concentration beside the values) | 200,000 compounds, 0.056% hits | AID 797
RBBP9 inh: human RBBP9 hydrolase inhibition; recombinant RBBP9, FP-Rh probe fluorescence polarization; 220,000 compounds, 0.2% hits; inhibition, % at 7.94 µM;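 active = inhibition above the campaign mean of all tested compounds plus 3 SD, cut at about 14% in these data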
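Test system – recombinant human RBBP9 · Input – RBBP9 2.5 µM in dispensing solution, pre-mixing · Medium – Tris buffer pH 8.0, NaCl, Pluronic · Schedule – preincubation 30 min plus labeling 45 min at 25 °C · Measured by – fluorescence polarization · Measure – % inhibition · Controls – DMSO and no-protein wells · Replicates – one well per compound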
Of the large screens only hits and unclear results are named; the others gave an inactive call; [ ] = another dose, or the depositor's remark. Cut-off read from the data, not from the text of the source, unless noted: active = inhibition above about 50%; inactive = the rest.

COc1ccc(S(=O)(=O)Nc2nccs2)cc1OC	none
CC(C)c1cc(=O)oc2c3c4c(cc12)CCCN4CCC3	EBV gp42 block 51
CSc1cccc(NC(=S)N2CCCN(Cc3ccc(F)cc3)C2)c1	none
COc1ccc(-c2cc3nc4ccccc4n3c(N)c2C#N)cc1	14-3-3 Bad inh 71 (no result: PKD1 kinase inh)
CCOC(=O)c1ccc2nc(C)cc(Nc3cccc(C(=O)O)c3)c2c1	none
CCN(CC)C(=O)CSc1nnc2nnc3cc(OC)ccc3n12	EBV gp42 block 124 (no result: PKD1 kinase inh)
CCOC(=O)c1cccc(Nc2nc(C)cc(C)n2)c1	14-3-3 Bad inh 71
COc1ccc(C(=O)N[C@H](C(=O)OCc2cc(=O)oc3cc(C)ccc23)C(C)C)cc1	none
Cc1nc2ccccc2n1CC(=O)NC1CCCCCC1	none (no result: PKD1 kinase inh)
C=CCn1c(-c2ccco2)n[nH]c1=S	eIF4E 4G PPI 67
Cc1ccc(S(=O)(=O)N(C)C)cc1-n1c(SCC(=O)Nc2ccc(F)c(F)c2F)nc2ccccc2c1=O	none
Cc1onc(-c2c(F)cccc2Cl)c1C(=O)O/N=C(\N)c1ccc([N+](=O)[O-])o1	none (no result: PKD1 kinase inh)
CC(C)(C)OC(=O)C1C(=O)CC(C)(O)C(C(=O)OC(C)(C)C)C1c1cccnc1 (stereo unspecified)	14-3-3 Bad inh 80
O=C(C1=NN(c2ccccc2)C2C(=O)N(c3cccc(Cl)c3)C(=O)C12)c1ccccc1 (stereo unspecified)	EBV gp42 block 74
CC(C)(C)c1cc[n+](CC(=O)Nc2cc(C(F)(F)F)ccc2N2CCOCC2)cc1	none
O=C(O)c1ccccc1C1=Nc2ccc(O)cc2Oc2cc(O)ccc21	EBV gp42 block 84
CSc1nc2sc3c(c2c(=O)[nH]1)CCCC3	none
O=C(N/N=C/c1ccccc1Cl)c1nc2ccc([N+](=O)[O-])cc2c(=O)[nH]1	EBV gp42 block 97
COc1cccc(/C=C/C(=O)OCC(=O)Nc2cccc(S(=O)(=O)N(C)C)c2)c1	14-3-3 Bad inh 95
CCOC(=O)C1CCCN(C(=S)Nc2cc(C)cc(C)c2)C1 (stereo unspecified)	none
O=C(O)CCN1C(=O)/C(=C/c2cn(-c3ccccc3)nc2-c2cccs2)SC1=S	14-3-3 Bad inh 76, eIF4E 4G PPI 30
CCN(CC)CCOc1nc(C)nc2c1oc1ccccc12	none
Cc1cc(C(=O)N/N=C/c2cc(Cl)cc([N+](=O)[O-])c2O)c2ccccc2n1	none
CN(CCOc1ccccc1)CC(=O)Nc1cccc(Br)c1	14-3-3 Bad inh 74
Cc1ccnc(NC(=O)COC(=O)c2ccc(F)cc2F)n1	none (no result: PKD1 kinase inh)
Fc1cc(F)c2nc(Nc3nc4cc5c(cc4s3)OCO5)sc2c1	14-3-3 Bad inh 95[fluorescence artefact?]
Cc1ccc(NC(=O)CC2C(=O)N(Cc3ccccc3)C(=S)N2NC(=O)c2ccccc2)c(C)c1 (stereo unspecified)	none
O=C(CCS(=O)(=O)c1cccc2nsnc12)NCc1ccccc1Cl	eIF4E 4G PPI 33
COc1ccc(NC(=O)CCl)cn1	EBV gp42 block 71 (no result: PKD1 kinase inh)
Cc1nn(CC(=O)N/N=C/c2ccc3c(c2)OCO3)c(C)c1Br	14-3-3 Bad inh 80
O=C(NC1CCCC1)c1cnc2n(c1=O)CCS2	eIF4E 4G PPI 95[fluorescence artefact?]
CC(C)c1ccc(CNc2nc3nc4c(c(=O)n3[nH]2)CCC4)cc1	none
O=C(N/N=C/c1cc2ccccc2[nH]1)c1ccccc1Cl	none (no result: PKD1 kinase inh)
O=C1CCC(=O)N1CC(=O)N(c1ccccc1)c1ccccc1	none
COC(=O)CN1C(=O)N(c2ccccc2)C(N(O)C(=O)Nc2ccccc2)C1(C)C (stereo unspecified)	EBV gp42 block 139
CCc1cccc2cc3c(N)c(C(=O)Nc4ccc(S(=O)(=O)N5CCCC5)cc4)sc3nc12	EBV gp42 block 81
C/C(=N\O)c1cc(Cl)ccc1O	eIF4E 4G PPI 92 (no result: PKD1 kinase inh)
Cc1c(N=Nc2c(-c3ccc([N+](=O)[O-])cc3)[nH]n(C(N)=S)c2=O)cccc1[N+](=O)[O-]	14-3-3 Bad inh 92, eIF4E 4G PPI 33, EBV gp42 block 109
COCCCN(C(=O)Nc1cccc(Cl)c1)C(C)c1ccccn1 (stereo unspecified)	14-3-3 Bad inh 73
CCCOC(=O)c1ccc(OCC(O)CN2CCN(C(=O)c3ccccc3)CC2)cc1 (stereo unspecified)	eIF4E 4G PPI 34
